Experimental data from ChEMBL document CHEMBL1140410, “Discovery of the novel antithrombotic agent 5-chloro-N-({(5S)-2-oxo-3- [4-(3-oxomorpholin-4-yl)phenyl]-1,3-oxazolidin-5-yl}methyl)thiophene- 2-carboxamide (BAY 59-7939): an oral, direct factor Xa inhibitor” (J Med Chem, 2005).

Legend:
[1] = Plasma clearance in wistar rats after intravenous administration of the compound at a dose of 1 mg/kg; format: ADME, organism-based; set-up: dose 1 mg/kg, route intravenous; conditions: rat
Summary of the method: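 Rats given 1 mg kg-1 iv in EtOH/PEG400 (1:9), 1 mL kg-1.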

Rattus norvegicus [2] = assay: In vivo antithrombotic activity of compound in the arteriovenous shunt model in anesthetized rats after peroral administration; format: functional; conditions: po
Summary of the method: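 Anesthetized rats, AV shunt from right carotid artery to left jugular vein, containing a nylon thread folded into a 20 mm double string. Compound in solutol/ethanol/water (40%/10%/50% v/v/v), or vehicle, dosed orally 90 min before thrombus induction. Shunt opened for 15 min, then the thread with thrombus was removed and weighed.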

Rattus norvegicus [3] = species: Rattus norvegicus; assay: In vitro inhibitory concentration of compound required to double the time to fibrin formation upon incubation with rat plasma for 10 minutes at 37 degrees C; format: functional
Summary of the method: (§1)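 Inhibitor at increasing concentrations, or solvent, added to plasma and incubated 10 min at 37 °C. PT then measured in a coagulometer using commercial kits and compared with control plasma. Value is the concentration that doubles time to fibrin formation.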

[4] = Oral bioavailability in rat; format: ADME, organism-based; conditions: in vivo
Rattus norvegicus [5] = assay: In vivo antithrombotic activity of compound in the arteriovenous shunt model in anesthetized rats after intravenous administration; format: functional
Summary of the method: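 Anesthetized rats with a carotid artery to jugular vein shunt: PE-60 catheters joined by a 30 mm PE-160 tube holding a rough nylon thread folded into a 20 mm double string. Compound in PEG/water/glycerol (996 g/100 g/60 g), or vehicle, given as iv bolus into a tail vein 10 min before thrombus induction. Shunt open 15 min; thread with thrombus withdrawn and weighed.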

[6] = Fraction of unbound compound in rat plasma; format: ADME, cell-free
Summary of the method: (§2)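 Equilibrium dialysis of [14C]-labelled compound in plasma at targets of 0.1–100 mg L-1. Spiked plasma preincubated 15 min at 37 °C, then dialyzed 1 h at 37 °C against PBS pH 7.4 across a cellulose membrane. Radioactivity in buffer and plasma counted by LSC; fu = cu/c × 100.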

[7] = Half-life after intravenous administration to rats; format: ADME, organism-based; conditions: rat, in vivo
[8] = Apparent volume of distribution at equilibrium after intravenous administration in rats; format: ADME, organism-based; conditions: rat, in vivo, read-out: Vss
Coagulation factor X [9] = molecular target: T1, Coagulation factor X (Homo sapiens, UniProt P00742); assay: In vitro inhibitory concentration of compound required to double the time to fibrin formation upon incubation with human plasma for 10 minutes at 37 degrees C; format: functional, cell-free; summary of the method: as §1
[10] = Plasma clearance in wistar rats after intravenous administration of the compound at a dose of 0.3 mg/kg; format: ADME, organism-based; set-up: dose 0.3 mg/kg, route intravenous; conditions: rat
Summary of the method: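 Rats given 0.3 mg kg-1 iv in plasma/DMSO (99:1), 2 mL kg-1.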

Coagulation factor X [11] = molecular target: T1, Coagulation factor X; assay: In vitro inhibition of human coagulation factor Xa after incubation for 10 min at 25 degree C
[12] = Mean half-life after intravenous administration to rats at a dose of 1 and 3 mg/kg; format: ADME, organism-based; set-up: dose 3 mg/kg, route intravenous; conditions: rat, in vivo
Summary of the method: (§3)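 Rats given 1 and 3 mg kg-1 iv in PEG400/water (6:4), 5 mL kg-1. Values are means over both doses.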

[13] = Mean plasma clearance in female Beagle dogs after intravenous administration of the compound at a dose of 0.3 and 1 mg/kg; format: ADME, organism-based, Canis lupus familiaris; set-up: dose 1 mg/kg, route intravenous; conditions: dog
[14] = Fraction of unbound compound in female Beagle dog plasma; format: ADME, cell-free, Canis lupus familiaris; conditions: read-out: Fraction free drug in plasma; summary of the method: as §2
[15] = Mean apparent volume of distribution at equilibrium after intravenous administration in rats at a dose of 1 and 3 mg/kg; format: ADME, organism-based; set-up: dose 3 mg/kg, route intravenous; conditions: rat, in vivo, read-out: Vss; summary of the method: as §3
[16] = Bioavailability in female Beagle dog is the mean value of AUCnorm perorally to AUCnorm intravenously; format: ADME, organism-based, Canis lupus familiaris; conditions: in vivo, po
Summary of the method: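 Female beagle dogs dosed po at 0.3, 1 and 3 mg kg-1, 1 mL kg-1. Bioavailability = AUCnorm after oral dosing divided by AUCnorm after iv 0.3 or 1.0 mg kg-1 infusion.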

[17] = Mean half-life after intravenous administration to female Beagle dogs at a dose of 0.3 and 1 mg/kg; format: ADME, organism-based, Canis lupus familiaris; set-up: dose 1 mg/kg, route intravenous; conditions: dog, in vivo
[18] = Mean apparent volume of distribution at equilibrium after administration in female Beagle dogs at a dose of 0.3 and 1 mg kg-1 intravenously; format: ADME, organism-based, Canis lupus familiaris; set-up: dose 1 mg kg-1, route intravenous; conditions: dog, in vivo, iv, read-out: Vss
[19] = Mean plasma clearance in wistar rats after intravenous administration of the compound at a dose of 1 and 3 mg/kg; format: ADME, organism-based; set-up: dose 3 mg/kg, route intravenous; conditions: rat; summary of the method: as §3

T1 sequence (P00742 41-179 limits assumed): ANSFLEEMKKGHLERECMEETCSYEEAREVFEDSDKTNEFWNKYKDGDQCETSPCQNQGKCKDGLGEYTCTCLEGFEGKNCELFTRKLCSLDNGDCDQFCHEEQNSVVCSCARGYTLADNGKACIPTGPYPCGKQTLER
T1 sequence (P00742 235-488 limits assumed): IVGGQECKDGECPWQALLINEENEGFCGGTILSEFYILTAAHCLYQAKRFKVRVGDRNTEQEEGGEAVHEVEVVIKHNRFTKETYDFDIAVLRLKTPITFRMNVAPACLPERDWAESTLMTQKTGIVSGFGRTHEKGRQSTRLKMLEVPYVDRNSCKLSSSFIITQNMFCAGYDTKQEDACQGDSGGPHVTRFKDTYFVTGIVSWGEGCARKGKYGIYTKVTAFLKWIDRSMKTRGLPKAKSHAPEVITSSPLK

IC50 (Coagulation factor X [11]) [nM]	Structure (SMILES)	ED50 (Rattus norvegicus [2]) [mg/kg]	Concentration (Rattus norvegicus [3]) [µM]	ED50 (Rattus norvegicus [5]) [mg/kg]	Concentration (Coagulation factor X [9]) [µM]	further results
–	O=C(NC[C@H]1CN(c2ccc(N3CCCC3=O)cc2)C(=O)O1)c1ccc(Cl)s1	> 30	2.8	7	–	clearance [1]: 2.83 mL/min/kg; bioavailability [4]: 65%; fraction unbound ([6]; read-out: Fraction free drug in plasma): 0.002; half-life [7]: 66 min; Vd [8]: 0.21 L/kg
–	O=C(NC[C@H]1CN(c2ccc(N3CCOCC3=O)c(F)c2)C(=O)O1)c1ccc(Cl)s1	10	0.32	1	0.17	clearance [10]: 18.2 mL/min/kg; half-life [7]: 18 min; Vd [8]: 0.32 L/kg
20000	O=C(NC[C@H]1CN(c2ccc(N3CCSCC3)c(F)c2)C(=O)O1)c1cccs1	–	–	–	–	–
8.5	Nc1cc(C(=O)NC[C@H]2CN(c3ccc(N4CCOCC4=O)cc3)C(=O)O2)sc1Cl	–	–	–	–	–
–	O=C(NC[C@H]1CN(c2ccc(N3CCOCC3=O)cc2)C(=O)O1)c1ccc(Cl)s1 [RIVAROXABAN]	5	0.3	1	0.23	half-life [12]: 54 min; clearance [13]: 5 mL/min/kg; fraction unbound [14]: 0.104; Vd [15]: 0.3 L/kg; bioavailability [16]: 86%; half-life [17]: 54 min; bioavailability [4]: 60%; Fraction free drug in plasma [6]: 1.3%; Vd [18]: 0.4 L/kg; clearance [19]: 6.67 mL/min/kg
120	N=C(N)COc1cccc(CN2CC3C(NC(=O)c4ccc(Cl)s4)C=CC[C@H]3C2=O)c1 (some centres not stated)	–	–	–	–	–
–	O=C(NC[C@H]1CN(c2ccc(N3CCOCC3=O)c(C(F)(F)F)c2)C(=O)O1)c1ccc(Cl)s1	–	0.32	3	0.26	–
–	Nc1cc(N2C[C@H](CNC(=O)c3ccc(Cl)s3)OC2=O)ccc1N1CCOCC1=O	–	0.49	–	0.3	–
